From ChEMBL document CHEMBL5385966, “Synthesis and biological evaluation of new naphthalimide-thiourea derivatives as potent antimicrobial agents active against multidrug-resistant Staphylococcus aureus and Mycobacterium tuberculosis” (RSC Med Chem, 2024)
Converted amounts (≈) assume the structure as drawn. The source made the active and inactive calls. No cut-off for these calls is given here.

Legend:
Staphylococcus aureus [1] = test: Antibacterial activity against Staphylococcus aureus ATCC 29213 assessed as bacterial growth inhibition incubated for 16 to 18 hrs by CLSI based antibiotic susceptibility testing method; format: functional; settings: time 16-18 hrs
Outline: (§1)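 Broth microdilution in cation-adjusted Mueller-Hinton broth. Compounds were tested at […], with levofloxacin as reference and medium-only controls. Plates were incubated at 37 °C for 16-18 h. MIC was the lowest concentration with no visible growth; three independent determinations, each in duplicate.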

Staphylococcus aureus [2] = test: Bactericidal activity against Staphylococcus aureus ATCC 29213 assessed as reduction in remnant bacterial cells measured for 24 hrs by time-kill assay; format: functional, organism-based
Outline: (§2)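 Time-kill assay: S. aureus ATCC 29213 at ~10⁶ cfu/mL in MHB, exposed to 1X and 10X MIC at 37 °C, in triplicate. Samples taken at 0, 1, 6 and 24 h were serially diluted in PBS and plated on TSA for 18-20 h at 37 °C. Surviving cfu/mL were counted against untreated controls.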

Staphylococcus aureus [3] = test: Antibacterial activity against methicillin/ceftriaxone/meropenem-resistant Staphylococcus aureus NRS10198 clinical isolate assessed as bacterial growth inhibition incubated for 16 to 18 hrs by CLSI based antibiotic susceptibility testing method; format: functional; settings: time 16-18 hrs; outline: as §1
Staphylococcus aureus [4] = test: Antibacterial activity against methicillin/ceftriaxone/meropenem/vancomycin/teicoplanin-resistant Staphylococcus aureus VRS4 clinical isolate assessed as bacterial growth inhibition incubated for 16 to 18 hrs by CLSI based antibiotic susceptibility testing method; format: functional; settings: time 16-18 hrs; outline: as §1
[5] = Cytotoxicity against African green monkey Vero cells by MTT assay; format: toxicity, cell-based; settings: chlorocebus sabaeus
Outline: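 Vero cells were seeded at ~10³ per well at 37 °C, 5% CO2. After 24 h, compounds were added at 5-100 mg/L for 72 h. […] was added for 4 h, formazan was dissolved in DMSO and read at 540 nm. CC50 was taken as the lowest concentration reducing viability by 50%; doxorubicin was the positive control; triplicate.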

[6] = tested on: Mycolicibacterium fortuitum; test: Antimycobacterial activity against Mycobacterium fortuitum ATCC 6841 assessed as bacterial growth inhibition incubated for 72 hrs by resazurin dye based broth microdilution method; format: functional, organism-based
Outline: (§3)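 Broth microdilution in Middlebrook 7H9 with 10% ADC-Tween-80 (0.2% glycerol, 0.05% Tween-80), inoculum ~10⁶ cfu/mL. Compounds came from 10 mg/mL DMSO stocks and were tested as two-fold serial dilutions at 37 °C, 7 days for M. tuberculosis H37Rv and 72 h for NTM. Growth was read visually with PrestoBlue resazurin dye; MIC was the lowest concentration preventing growth. Triplicate determinations, each in duplicate.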

Mycobacteroides chelonae = test: Antimycobacterial activity against Mycobacteroides chelonae ATCC 35752 assessed as bacterial growth inhibition incubated for 72 hrs by resazurin dye based broth microdilution method; format: functional, organism-based; outline: as §3
[7] = tested on: Mycobacteroides abscessus; test: Antimycobacterial activity against Mycobacterium abscessus ATCC 19977 assessed as bacterial growth inhibition incubated for 72 hrs by resazurin dye based broth microdilution method; format: functional, organism-based; outline: as §3
Staphylococcus aureus [8] = test: Antibacterial activity against methicillin/ceftriaxone/meropenem-resistant Staphylococcus aureus NRS10129 clinical isolate assessed as bacterial growth inhibition incubated for 16 to 18 hrs by CLSI based antibiotic susceptibility testing method; format: functional; settings: time 16-18 hrs; outline: as §1
[9] = Selectivity index, ratio of CC50 for African green monkey Vero cells to MIC for Staphylococcus aureus ATCC 29213; format: toxicity, cell-based; settings: read-out: Selectivity Index
Staphylococcus aureus [10] = test: Antibacterial activity against methicillin/ceftriaxone/meropenem-resistant Staphylococcus aureus NRS10186 clinical isolate assessed as bacterial growth inhibition incubated for 16 to 18 hrs by CLSI based antibiotic susceptibility testing method; format: functional; settings: time 16-18 hrs; outline: as §1
Staphylococcus aureus [11] = test: Antibacterial activity against methicillin-sensitive Staphylococcus aureus ATCC 29213 clinical isolate assessed as bacterial growth inhibition incubated for 16 to 18 hrs by CLSI based antibiotic susceptibility testing method; format: functional; settings: time 16-18 hrs; outline: as §1
[12] = tested on: Mycobacterium tuberculosis; test: Antimycobacterial activity against Mycobacterium tuberculosis H37Rv ATCC 27294 assessed as bacterial growth inhibition incubated for 7 days by resazurin dye based broth microdilution method; format: functional; settings: H37Rv ATCC 27294, 168 h, time 7 day; outline: as §3
Staphylococcus aureus [13] = test: Antibacterial activity against methicillin/ceftriaxone/meropenem/gentamycin/linezolid-resistant Staphylococcus aureus NRS10100 clinical isolate assessed as bacterial growth inhibition incubated for 16 to 18 hrs by CLSI based antibiotic susceptibility testing method; format: functional; settings: time 16-18 hrs; outline: as §1
Staphylococcus aureus [14] = test: Antibacterial activity against methicillin/ceftriaxone/meropenem/gentamycin/linezolid-resistant Staphylococcus aureus NRS10119 clinical isolate assessed as bacterial growth inhibition incubated for 16 to 18 hrs by CLSI based antibiotic susceptibility testing method; format: functional; settings: time 16-18 hrs; outline: as §1
Staphylococcus aureus [15] = test: Bactericidal activity against Staphylococcus aureus ATCC 29213 assessed as reduction in remnant bacterial cells at 10 times MIC measured for 24 hrs by time-kill assay; format: functional; outline: as §2
Acinetobacter baumannii = test: Antibacterial activity against Acinetobacter baumannii BAA 1605 assessed as bacterial growth inhibition incubated for 16 to 18 hrs by CLSI based antibiotic susceptibility testing method; format: functional, organism-based; settings: time 16-18 hrs; outline: as §1
Pseudomonas aeruginosa = test: Antibacterial activity against Pseudomonas aeruginosa ATCC 27853 assessed as bacterial growth inhibition incubated for 16 to 18 hrs by CLSI based antibiotic susceptibility testing method; format: functional, organism-based; settings: time 16-18 hrs; outline: as §1
Staphylococcus aureus [16] = test: Antibacterial activity against methicillin/ceftriaxone/meropenem/vancomycin/teicoplanin-resistant Staphylococcus aureus VRS12 clinical isolate assessed as bacterial growth inhibition incubated for 16 to 18 hrs by CLSI based antibiotic susceptibility testing method; format: functional; settings: time 16-18 hrs; outline: as §1
Staphylococcus aureus [17] = test: Antibacterial activity against methicillin/ceftriaxone/meropenem-resistant Staphylococcus aureus NRS10192 clinical isolate assessed as bacterial growth inhibition incubated for 16 to 18 hrs by CLSI based antibiotic susceptibility testing method; format: functional; settings: time 16-18 hrs; outline: as §1
Escherichia coli = test: Antibacterial activity against Escherichia coli ATCC 25922 assessed as bacterial growth inhibition incubated for 16 to 18 hrs by CLSI based antibiotic susceptibility testing method; format: functional, organism-based; settings: time 16-18 hrs; outline: as §1
Staphylococcus aureus [18] = test: Antibacterial activity against methicillin/ceftriaxone-resistant Staphylococcus aureus NRS10194 clinical isolate assessed as bacterial growth inhibition incubated for 16 to 18 hrs by CLSI based antibiotic susceptibility testing method; format: functional; settings: time 16-18 hrs; outline: as §1
Staphylococcus aureus [19] = test: Antibacterial activity against methicillin/ceftriaxone/meropenem/gentamycin/vancomycin/teicoplanin-resistant Staphylococcus aureus VRS1 clinical isolate assessed as bacterial growth inhibition incubated for 16 to 18 hrs by CLSI based antibiotic susceptibility testing method; format: functional; settings: time 16-18 hrs; outline: as §1
Klebsiella pneumoniae = test: Antibacterial activity against Klebsiella pneumoniae BAA 1705 assessed as bacterial growth inhibition incubated for 16 to 18 hrs by CLSI based antibiotic susceptibility testing method; format: functional, organism-based; settings: time 16-18 hrs; outline: as §1
Staphylococcus aureus [20] = test: Antibacterial activity against methicillin/ceftriaxone/meropenem-resistant Staphylococcus aureus NRS10191 clinical isolate assessed as bacterial growth inhibition incubated for 16 to 18 hrs by CLSI based antibiotic susceptibility testing method; format: functional; settings: time 16-18 hrs; outline: as §1
Staphylococcus aureus [21] = test: Antibacterial activity against methicillin/ceftriaxone/meropenem-resistant Staphylococcus aureus NRS10193 clinical isolate assessed as bacterial growth inhibition incubated for 16 to 18 hrs by CLSI based antibiotic susceptibility testing method; format: functional; settings: time 16-18 hrs; outline: as §1
Staphylococcus aureus [22] = test: Antimicrobial activity against Staphylococcus aureus assessed as microbial growth inhibition; format: functional

| Compound | MIC (Staphylococcus aureus [1]) | MIC (Staphylococcus aureus [3]) | MIC (Staphylococcus aureus [4]) | CC50 [5] | growth inhibition (GI) [6] | growth inhibition (GI) (Mycobacteroides chelonae) | growth inhibition (GI) [7] | MIC (Staphylococcus aureus [8]) | selectivity ratio [9] | MIC (Staphylococcus aureus [10]) | MIC (Staphylococcus aureus [11]) | MIC [12] | MIC (Staphylococcus aureus [13]) | MIC (Staphylococcus aureus [14]) | growth inhibition (GI) (Acinetobacter baumannii) | growth inhibition (GI) (Pseudomonas aeruginosa) | MIC (Staphylococcus aureus [16]) | MIC (Staphylococcus aureus [17]) | growth inhibition (GI) (Escherichia coli) | MIC (Staphylococcus aureus [22]) | other results |
| --- | --- | --- | --- | --- | --- | --- | --- | --- | --- | --- | --- | --- | --- | --- | --- | --- | --- | --- | --- | --- | --- |
| O=C1c2cccc3cccc(c23)C(=O)N1CCN1CCN(C(=S)NC2CCCCCC2)CC1 | 0.25 µg/mL (≈ 0.538 µM) | 1 µg/mL (≈ 2.15 µM) | 0.5 µg/mL (≈ 1.08 µM) | > 20 µg/mL | inactive | inactive | inactive | 0.5 µg/mL (≈ 1.08 µM) | > 80 | 1 µg/mL (≈ 2.15 µM) | 0.5 µg/mL (≈ 1.08 µM) | > 64 µg/mL | 0.5 µg/mL (≈ 1.08 µM) | 1 µg/mL (≈ 2.15 µM) | inactive | inactive | 1 µg/mL (≈ 2.15 µM) | 0.5 µg/mL (≈ 1.08 µM) | inactive | – | Activity (Staphylococcus aureus [2]): Dose-Dependent Effect; Activity (Staphylococcus aureus [15]): ~5 log10CFU/ml; MIC (Staphylococcus aureus [18]): 0.5 µg/mL (≈ 1.08 µM); MIC (Staphylococcus aureus [19]): 1 µg/mL (≈ 2.15 µM); growth inhibition (GI) (Klebsiella pneumoniae): inactive; MIC (Staphylococcus aureus [20]): 1 µg/mL (≈ 2.15 µM); MIC (Staphylococcus aureus [21]): 1 µg/mL (≈ 2.15 µM) |
| CCCCCc1nnc(NC(=S)NS(=O)(=O)c2ccc(C)cc2)s1 | – | – | – | – | – | – | – | – | – | – | – | – | – | – | – | – | – | – | – | 0.78 µg/mL (≈ 2.03 µM) | – |
| COc1ccc(-c2csc(NC(=S)N[C@@H]3O[C@H](COC(C)=O)[C@@H](OC(C)=O)[C@H](OC(C)=O)[C@H]3OC(C)=O)n2)cc1[N+](=O)[O-] | – | – | – | – | – | – | – | – | – | – | – | – | – | – | – | – | – | – | – | 0.78 µg/mL (≈ 1.22 µM) | – |
| CCCOC(=O)c1ccc2sc(NC(=S)N[C@@H]3O[C@H](COC(C)=O)[C@@H](OC(C)=O)[C@H](OC(C)=O)[C@H]3OC(C)=O)nc2c1 | – | – | – | – | – | – | – | – | – | – | – | – | – | – | – | – | – | – | – | 0.78 µg/mL (≈ 1.25 µM) | – |
| O=C(CN1C(=O)c2cccc3cccc(c23)C1=O)NC1CCN(C(=S)NC2CCCCCC2)CC1 | 0.5 µg/mL (≈ 1.01 µM) | 1 µg/mL (≈ 2.03 µM) | 1 µg/mL (≈ 2.03 µM) | > 100 µg/mL | inactive | inactive | inactive | 1 µg/mL (≈ 2.03 µM) | > 200 | 0.5 µg/mL (≈ 1.01 µM) | 1 µg/mL (≈ 2.03 µM) | > 64 µg/mL | 0.5 µg/mL (≈ 1.01 µM) | 0.5 µg/mL (≈ 1.01 µM) | inactive | inactive | 1 µg/mL (≈ 2.03 µM) | 1 µg/mL (≈ 2.03 µM) | inactive | – | MIC (Staphylococcus aureus [18]): 1 µg/mL (≈ 2.03 µM); MIC (Staphylococcus aureus [19]): 1 µg/mL (≈ 2.03 µM); growth inhibition (GI) (Klebsiella pneumoniae): inactive; MIC (Staphylococcus aureus [20]): 0.5 µg/mL (≈ 1.01 µM); MIC (Staphylococcus aureus [21]): 0.5 µg/mL (≈ 1.01 µM) |
